The record followed here is ChEMBL document CHEMBL4480403, “DDX3X Helicase Inhibitors as a New Strategy To Fight the West Nile Virus Infection” (J Med Chem, 2019).

Calls of active or inactive are those of the source. The rule behind the calls is not given here.

Data set [1] has as its system West Nile virus. Nature of the data set: Antiviral activity against West Nile virus. It counts as functional, organism-based. An outline of the steps: (§1)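 Huh7 cells (2.5 × 10^5 per well, overnight) infected with lineage 2 WNV at MOI 0.1 for 1 h at 37°C, washed, then compound added in 10-fold dilutions (final 100–0.01 μM) with DMSO as virus control. Agarose overlay, 4 days at 37°C, methanol fixation, crystal violet staining. PFU relative to DMSO; IC50 by exponential fit at 50% PFU. Duplicates, repeated at least twice.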

A short description of data set [2]: (§2) Cytotoxicity against human HuH7 cells after 3 days by MTT assay. The format is cell-based, Huh-7. The note with it: human, HuH7 cells. In short, it runs like this: (§3)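 Huh7 cells (2.5 × 10^4 per well) adhered overnight. Confluent monolayers washed, then treated with compound (final 100–0.01 μM) or DMSO control for 3 days at 37°C. Viability by MTT, absorbance 570 nm, expressed relative to DMSO-treated cells.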
In general terms: Formazan colour is commonly taken as a measure of viable cells.

For data set [3], the target named is T1, ATP-dependent RNA helicase DDX3X (Homo sapiens, UniProt O00571). Nature of the data set: Inhibition of full length His-tagged human DDX3X expressed in Escherichia coli assessed as reduction in DDX3X helicase activity using FAM-labeled double stranded RNA as substrate after 40 mins by FRET assay relative to control. In short, it runs like this:
(§4)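 Recombinant His-tagged full-length DDX3X expressed in E. coli, Ni-NTA purified. Unwinding of FAM-labelled dsRNA, with capture strand at 100 nM, in Tris-HCl pH 8, 70 mM KCl, 2 mM MgCl2, 2 mM DTT, 2 mM ATP. Started with DDX3X, 37°C, 40 min, fluorescence read every 30 s. Initial slope gives unwinding rate; IC50 by nonlinear regression of triplicates.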

In data set [4] the test system is West Nile virus. Nature of the data set: Antiviral activity against West Nile virus infected in human HuH7 cells incubated for 4 days by crystal violet staining based plaque reduction assay. It counts as functional, organism-based. Particulars: Huh-7, 96 h. An outline of the steps: as §1
A short description of data set [5]: Apparent permeability of the compound by PAMPA. The format is ADME. An outline of the steps:
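PAMPA: 0.5 mM donor solution in pH 7.4 phosphate buffer, diluted from 1 mM DMSO stock. Filter coated with 1% phosphatidylcholine in dodecane; acceptor 50% DMSO in buffer. Incubated 5 h at room temperature with shaking. Donor and acceptor quantified by LC-UV at 280 nm and Papp calculated. Three plates on different days.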

A short description of data set [6]: Metabolic stability in human liver microsomes at 50 uM after 60 mins in presence of NADPH-generating system by LC-UV-MS analysis. It counts as ADME, Microsome. Particulars: read-out: Stability. In short, it runs like this:
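Compound at 50 μM final (DMSO ≤2%) incubated with human liver microsomes (0.2 mg/mL) and NADPH-generating system in 125 mM phosphate buffer pH 7.4, 37 °C, 60 min. Remaining compound measured by LC-ESI-MS in positive ion mode, with UV at 280 nm.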

Data set [7] concerns the target T2, ATP-dependent RNA helicase DDX1 (Homo sapiens, UniProt Q92499).
T2 sequence (Q92499 whole entry): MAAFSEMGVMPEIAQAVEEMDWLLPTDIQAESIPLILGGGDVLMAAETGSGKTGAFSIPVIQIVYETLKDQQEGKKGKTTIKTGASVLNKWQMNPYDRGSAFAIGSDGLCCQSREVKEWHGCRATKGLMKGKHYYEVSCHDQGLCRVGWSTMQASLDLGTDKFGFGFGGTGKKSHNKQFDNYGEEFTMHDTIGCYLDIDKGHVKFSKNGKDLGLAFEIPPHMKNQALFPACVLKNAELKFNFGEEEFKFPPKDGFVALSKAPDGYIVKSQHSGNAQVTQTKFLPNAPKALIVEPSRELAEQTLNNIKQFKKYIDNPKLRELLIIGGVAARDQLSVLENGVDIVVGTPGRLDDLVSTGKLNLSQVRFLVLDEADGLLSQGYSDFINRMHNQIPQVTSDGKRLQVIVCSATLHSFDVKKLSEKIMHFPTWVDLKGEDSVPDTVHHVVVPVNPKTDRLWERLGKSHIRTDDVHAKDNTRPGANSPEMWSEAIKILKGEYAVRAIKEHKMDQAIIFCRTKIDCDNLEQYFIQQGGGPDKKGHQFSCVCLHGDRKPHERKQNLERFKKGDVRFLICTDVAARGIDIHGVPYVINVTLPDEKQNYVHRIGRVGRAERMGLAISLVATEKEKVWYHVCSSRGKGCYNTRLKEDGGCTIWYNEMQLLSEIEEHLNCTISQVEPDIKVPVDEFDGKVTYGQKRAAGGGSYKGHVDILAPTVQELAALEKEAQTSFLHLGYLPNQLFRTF
Nature of the data set: Inhibition of human DDX1 helicase activity.

In another data set the test system is Huh-7. The description is as §2. It counts as cell-based. The note with it: Homo sapiens, Huh-7, 72 h. In short, it runs like this: as §3
The subject of data set [8] is West Nile virus. Put plainly: Antiviral activity against West Nile virus infected in African green monkey Vero cells incubated for 4 days by crystal violet staining based plaque reduction assay. The format is functional, organism-based. The note with it: 96 h. In short, it runs like this:
(§5)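 Cell monolayers at 80–90% confluence were infected with WNV lineage 2 strain at MOI 0.1 for 1 h at 37°C with 5% CO2, then washed. DMSO vehicle or compound (final 100, 10, 1, 0.1, 0.01 μM) was added in duplicate under a 0.5% agarose overlay. Ribavirin served as reference. After methanol fixation and 0.1% crystal violet staining, PFU were expressed relative to DMSO control. IC50 was interpolated at 50% PFU; experiments were repeated at least twice.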

The test system of data set [9] is West Nile virus. Nature of the data set: Antiviral activity against West Nile virus infected in human A549 cells incubated for 4 days by crystal violet staining based plaque reduction assay. Particulars: A549, 96 h. It counts as functional, organism-based. An outline of the steps: as §5
(In general: In a plaque reduction assay, fewer plaques than in the control indicate reduced infectivity or spread.)

Data set [10] concerns the target T1, ATP-dependent RNA helicase DDX3X. Put plainly: Competitive inhibition of full length His-tagged human DDX3X expressed in Escherichia coli assessed as reduction in DDX3X helicase activity using 0.024 uM FAM-labeled double stranded RNA as substrate after 40 mins by FRET assay relative to control. An outline of the steps: as §4
For data set [11] the target is unchanged. Put plainly: Competitive inhibition of full length His-tagged human DDX3X expressed in Escherichia coli assessed as reduction in DDX3X helicase activity using 0.1 uM FAM-labeled double stranded RNA as substrate after 40 mins by FRET assay relative to control. An outline of the steps: as §4
For data set [12] the target is unchanged. Put plainly: Competitive inhibition of human full length His-tagged DDX3X helicase activity expressed in Escherichia coli using FAM-labeled double stranded RNA as substrate at 0.1 uM after 40 mins by fluorescence assay. An outline of the steps: as §4

T1 sequence (O00571 2-662 limits assumed): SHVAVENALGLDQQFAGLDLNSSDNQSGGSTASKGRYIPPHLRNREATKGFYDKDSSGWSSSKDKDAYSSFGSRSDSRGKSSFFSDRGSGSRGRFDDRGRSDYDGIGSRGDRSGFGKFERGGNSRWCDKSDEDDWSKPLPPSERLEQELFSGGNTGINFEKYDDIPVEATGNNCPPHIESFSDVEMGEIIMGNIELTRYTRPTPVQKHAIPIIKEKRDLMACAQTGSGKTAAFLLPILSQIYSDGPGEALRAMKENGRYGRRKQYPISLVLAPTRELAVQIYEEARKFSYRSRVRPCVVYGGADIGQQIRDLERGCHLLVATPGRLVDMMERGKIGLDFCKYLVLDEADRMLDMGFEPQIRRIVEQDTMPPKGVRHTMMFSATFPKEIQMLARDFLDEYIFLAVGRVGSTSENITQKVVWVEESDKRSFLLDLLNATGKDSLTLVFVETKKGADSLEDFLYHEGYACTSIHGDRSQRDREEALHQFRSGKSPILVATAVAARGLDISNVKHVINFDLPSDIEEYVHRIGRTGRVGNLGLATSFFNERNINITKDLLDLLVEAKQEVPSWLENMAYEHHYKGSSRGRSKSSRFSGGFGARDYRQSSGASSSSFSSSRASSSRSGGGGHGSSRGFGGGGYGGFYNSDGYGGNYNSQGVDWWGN

As for `C[C@@]1(O)[C@H](O)[C@@H](CO)O[C@H]1n1cnc2c(N)ncnc21`, the EC50 with West Nile virus [1] was 5.1 µM.

On to `CCCCc1cn(-c2cccc(S(=O)(=O)Nc3ccccc3F)c2)nn1`, for which, in data set [2], the CC50 at 72 h was more than 200 µM. In addition, the inhibition in data set [3] was 24%. In the data set on West Nile virus [4], this molecule gave an EC50 of more than 200 µM.

With `CCOC(=O)[C@@](C)(O)[C@@H]1C[C@@H](CO[Si](c2ccccc2)(c2ccccc2)C(C)(C)C)O[C@H]1n1cc(F)c(=O)[nH]c1=O`, the EC50 with West Nile virus [1] stood at 27 µM.

As for `COCCc1cn(-c2cccc(S(=O)(=O)Nc3ccccc3C(F)(F)F)c2)nn1`, the inhibition in [3] is 67%.

Turning to `CCOCc1cn(-c2cccc(S(=O)(=O)Nc3cccc4cnccc34)c2)nn1`, the apparent permeability (Papp) in data set [5] worked out at 0.44 ×10⁻⁶ cm/s. Further, the CC50 at 72 h in [2] is more than 200 µM. The inhibition in [3] turned out to be 98%. In the data set on West Nile virus [4], the midpoint of the response, the EC50, lay at 13 µM. Moreover, the remaining at 1 h, 50 µM in data set [6] was determined as 96%.

`CC(C)CCc1cn(-c2cccc(S(=O)(=O)Nc3ccccc3C(F)(F)F)c2)nn1`: the inhibition in data set [3] worked out at 96%.

Molecule `CCCCc1cn(-c2ccc(NC(=O)Nc3ccccc3C)cc2)nn1` came in with an IC50 in data set [7] of more than 200 µM. In [2], this molecule gave a CC50 at 72 h of more than 200 µM. For the same molecule, in data set [3], the inhibition was 98%. The molecule also returned an EC50 in the data set on West Nile virus [4] of 8.8 µM. In addition, the remaining at 1 h, 50 µM in data set [6] was 99%.

`O=[N+]([O-])c1cccc(S(=O)(=O)Nc2ccccc2O)c1` gave an IC50 in data set [7] of more than 200 µM. For the same molecule, in [5], the Papp was less than 0.1 ×10⁻⁶ cm/s. Further, it took 175 µM to reach half-maximal cytotoxicity in [2] (CC50 at 72 h). For the same molecule, the inhibition in [3] was found to be 98%. In the data set with West Nile virus [4], this molecule yielded an EC50 of 120 µM. The remaining at 1 h, 50 µM in [6] was determined as 98.3%.

On to `CCCCc1cn(-c2ccc(S(=O)(=O)Nc3ccccc3O)cc2)nn1`, for which the inhibition in data set [3] was found to be 57%.

Consider `C[C@@]1(O)[C@H](O)[C@@H](CO)O[C@H]1n1ccc2c(N)ncnc21` [BETA-2'-C-METHYL-7-DEAZA-ADENOSINE], for which the EC50 in the data set with West Nile virus [1] came out at 4.5 µM.

With `O=S(=O)(Nc1ccccc1C(F)(F)F)c1cccc(-n2cc(C3CCCCC3)nn2)c1`, in [3], the inhibition turned out to be 52%.

Regarding `NC(=O)c1ncn([C@@H]2O[C@H](CO)[C@@H](O)[C@H]2O)n1` [RIBAVIRIN], the IC50 in the data set on Huh-7 was more than 200 µM. Moreover, the EC50 was 95 µM with West Nile virus [8], 71.2 µM with West Nile virus [1], 90 to 95.5 µM with West Nile virus [4] and 46 µM with West Nile virus [9].

Consider `CCc1cn(-c2cccc(S(=O)(=O)Nc3ccccc3C(F)(F)F)c2)nn1`, for which the inhibition in [3] is 71%.

With `CCOCc1cn(-c2cccc(S(=O)(=O)Nc3cccc(N4CCOCC4)c3)c2)nn1`, the inhibition result in [3] is “inactive”.

For the molecule `CCOCc1cn(-c2cccc(S(=O)(=O)Nc3ccccc3C(F)(F)F)c2)nn1`, the Papp in [5] worked out at 0.71 ×10⁻⁶ cm/s. The CC50 at 72 h in data set [2] is more than 200 µM. Further, the inhibition in data set [3] is 98%. This molecule had an EC50 in the data set on West Nile virus [4] of 65.9 µM. Also, the remaining at 1 h, 50 µM in data set [6] was 97.1%.

In data set [7], `CCCCc1cn(-c2cccc(S(=O)(=O)Nc3cccc4cnccc34)c2)nn1` showed an IC50 of more than 200 µM. Moreover, the Papp in data set [5] was determined as 0.68 ×10⁻⁶ cm/s. Moreover, in data set [2], the CC50 at 72 h is more than 200 µM. Moreover, in [3], the inhibition came out at 99%. In the data set on West Nile virus [4], the midpoint of the response, the EC50, lay at 55 µM. In addition, the remaining at 1 h, 50 µM in [6] was found to be 98%.

Regarding `CCCCc1cn(-c2cccc(S(=O)(=O)Nc3ccc(OC)cc3)c2)nn1`, the inhibition in data set [3] stood at 80%.

As to `C[C@@]1(O)[C@H](O)[C@@H](CO)O[C@H]1n1cnc2c(=O)[nH]c(N)nc21` [2'-B-METHYL-GUANOSINE], a half-maximal effect in the data set with West Nile virus [1] (EC50) was put at 30 µM.

As to `CCCCc1cn(-c2cccc(S(=O)(=O)Nc3ccccc3O)c2)nn1`, the ID50 was found to be 0.3 µM in data set [10], 2.2 µM in [11] and 20 µM in data set [12]. In data set [5], the Papp was 0.1 ×10⁻⁶ cm/s. Also, the CC50 at 72 h in data set [2] was more than 200 µM. The inhibition in data set [3] was determined as 83%. This molecule registered an EC50 in the data set on West Nile virus [4] of 2.3 µM. Further, the remaining at 1 h, 50 µM in data set [6] amounted to 95.6%.

`O=S(=O)(Nc1ccccc1C(F)(F)F)c1cccc(-n2cc(-c3ccccc3)nn2)c1`: the inhibition in data set [3] came out at 41%.

For `CCCCc1cn(-c2cccc(S(=O)(=O)Nc3ccccc3OC)c2)nn1`, the inhibition in [3] came out at 98%.

In the case of `CCCCc1cn(-c2cccc(S(=O)(=O)Nc3ccccc3C)c2)nn1`, in [2], the CC50 at 72 h was more than 200 µM. For the same molecule, the inhibition in [3] came to 59%. The molecule also gave an EC50 in the data set with West Nile virus [4] of 39.9 µM.

As for `CCCCc1cn(-c2cccc(S(=O)(=O)Nc3ccccc3)c2)nn1`, in [3], the inhibition is 31%.

Usually EC50 stands for the midpoint of the concentration-response curve. Usually CC50 stands for the concentration at which the toxic effect on the cells reaches its halfway point. Usually inhibition stands for the percentage by which the read-out fell short of the control. One may read the Papp as the rate of passage across a membrane or cell layer, normalised by area and donor concentration. One may read the IC50 as the midpoint of a concentration-inhibition curve.
